Only some compounds are listed: those with a hit (about 1.8% of all), similar ones and a draw of the others.
Scp-1 inhibitor: blocks human Scp-1 phosphatase activity; inhibition, % at 20 µM; Q9GZU7; 340,000 tested, 0.88% active; AID 493091; Recombinant Scp1, phosphopeptide, malachite green phosphate absorbance;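 active = inhibition above about 50% at 20 µM, limit read from the data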;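 note: plate controls were DMSO wells with enzyme for no effect and wells lacking enzyme for full effect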
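Assay system: SCP-1 catalytic fragment, aa 76-261 | Buffer or medium: Tris acetate buffer pH 5.5 with MgCl2 and Tween-20 | Compound: One concentration, 20 µM, with 1.0% DMSO | Also added: Phospho 17-mer peptide substrate | Signal: Absorbance at 630 nm | Incubation: 45 min enzyme reaction at room temperature | Measure: % inhibition of SCP-1 phosphate liberation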
SUMO1 PPI mod: alters human SUMO1 binding to SIM partners | inhibition, % at 20 µM | 360,000 tested, 0.33% active | SUMO1 binding to a labelled peptide, TR-FRET, 1 h | AID 602429; in the data active = inhibition above about 37%
STEP block: STEP (human) phosphatase inhibition; 360,000 tested, 0.25% active; P54829; AID 588621; inhibition, % at 20 µM; recombinant STEP, OMFP fluorogenic substrate, fluorescence;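 active = inhibition at 20 µM, scaled per plate between control wells, above about 37%, limit read from the data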;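 note: 0% = DMSO with enzyme and substrate and 100% = substrate only without enzyme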
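Assay system: isolated STEP enzyme / Timing: 20 min at room temperature, dark / Doses: 20 µM, 1% DMSO / Technique: fluorescence intensity, excitation 480 nm, emission 540 nm / Reagent: fluorogenic phosphatase substrate OMFP at 25 µM final / Measure: percent inhibition scaled to no-enzyme and uninhibited-enzyme controls, plate-pattern corrected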
DNMT1 block: blocks human DNA methyltransferase DNMT1. P26358. DNMT1 molecular beacon, Hinp1I cleavage, fluorescence. inhibition (reported as % activation of signal), % at 10 µM. 360,000 tested, 0.83% active. AID 588458; in the data active = inhibition above about 50%
Target sequence (P26358 504-1616 limits assumed): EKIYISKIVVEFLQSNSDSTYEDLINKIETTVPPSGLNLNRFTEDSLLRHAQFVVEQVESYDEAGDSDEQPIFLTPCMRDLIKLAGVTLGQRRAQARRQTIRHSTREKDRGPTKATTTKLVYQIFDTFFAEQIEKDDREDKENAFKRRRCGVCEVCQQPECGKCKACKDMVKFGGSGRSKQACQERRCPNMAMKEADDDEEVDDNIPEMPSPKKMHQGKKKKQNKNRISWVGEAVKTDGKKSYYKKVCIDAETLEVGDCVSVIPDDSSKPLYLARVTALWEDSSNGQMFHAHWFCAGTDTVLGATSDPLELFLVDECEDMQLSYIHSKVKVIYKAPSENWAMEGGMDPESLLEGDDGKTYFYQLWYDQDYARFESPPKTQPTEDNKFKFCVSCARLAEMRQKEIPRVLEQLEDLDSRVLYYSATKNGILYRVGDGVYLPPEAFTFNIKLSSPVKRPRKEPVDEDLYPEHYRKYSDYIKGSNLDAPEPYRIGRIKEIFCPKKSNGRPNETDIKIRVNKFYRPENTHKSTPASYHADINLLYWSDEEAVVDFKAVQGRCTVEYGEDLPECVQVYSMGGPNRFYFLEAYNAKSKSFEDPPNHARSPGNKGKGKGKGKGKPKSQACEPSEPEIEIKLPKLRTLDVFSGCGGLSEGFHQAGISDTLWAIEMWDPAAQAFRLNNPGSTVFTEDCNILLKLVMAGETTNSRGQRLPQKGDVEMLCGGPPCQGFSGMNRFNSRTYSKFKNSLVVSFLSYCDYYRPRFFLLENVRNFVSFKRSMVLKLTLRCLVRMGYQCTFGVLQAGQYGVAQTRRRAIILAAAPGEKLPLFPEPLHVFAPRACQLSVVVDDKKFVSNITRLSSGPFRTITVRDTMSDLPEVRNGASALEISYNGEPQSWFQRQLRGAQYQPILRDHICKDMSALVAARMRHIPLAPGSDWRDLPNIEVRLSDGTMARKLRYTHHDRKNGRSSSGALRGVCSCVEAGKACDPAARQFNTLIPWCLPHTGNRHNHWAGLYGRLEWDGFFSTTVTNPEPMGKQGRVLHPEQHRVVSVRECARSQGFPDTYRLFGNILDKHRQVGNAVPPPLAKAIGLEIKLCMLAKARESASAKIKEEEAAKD
HKDC1 inh: inhibitors of human hexokinase HKDC1. Q2TB90. recombinant HKDC1, G6PDH/diaphorase resazurin coupled fluorescence. inhibition, % at 20 µM. 340,000 tested, 0.16% active. AID 493160;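 active = inhibition above about 35% when tested at 20 µM, limit read from the data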;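 note: plate controls were DMSO wells with enzyme for no effect and DMSO wells lacking enzyme for full effect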
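Assay system: recombinant HKDC1 hexokinase; detection: coupled resazurin fluorescence, excitation 525 nm, emission 613 nm; benchmarks: DMSO-plus-enzyme-mix negative control, buffer-substituted positive control; compound dosing: single 20 µM dose; schedule: 90 min at room temperature in dark; also added: glucose plus 1 mM ATP as hexokinase substrates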
LMPTP block: LMPTP (human) inhibition; recombinant LMPTP-A, OMFP fluorogenic substrate, fluorescence intensity; inhibition, % at 20 µM; 360,000 tested, 0.22% active;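 active = compounds that cut the enzyme signal by at least half of the control window in the single-dose screen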;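 note: plate controls were DMSO wells with enzyme plus substrate for no effect and substrate without enzyme for full effect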
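Test system: LMPTP-A, protein tyrosine phosphatase of low molecular weight; Input: 0.625 nM enzyme; Incubation: 50 min dark incubation at room temperature; Signal: endpoint fluorescence intensity from OMFP dephosphorylation; Read-out basis: % inhibition versus control wells.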
Scp1 confirm: confirmation of human Scp-1 phosphatase inhibitors | shares compounds with Scp-1 inhibitor | recombinant SCP-1 catalytic domain, phosphate release, malachite green absorbance | inhibition, % at 20 µM | 2,500 tested, 61% active | AID 540281;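 note: plate controls were DMSO with enzyme for no effect and buffer wells lacking enzyme for full effect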
MG interference: interferes with malachite green readout, flagging false Scp-1 hits | shares compounds with Scp-1 inhibitor | Colorimetric interference counterscreen, malachite green absorbance 630 nm | apparent inhibition (interference), % at 20 µM | 2,500 tested, under 10 active | AID 540313;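 note: compounds added after enzyme reaction finished so only phosphate colour detection is probed; plate controls were DMSO wells with completed Scp-1 reaction for no effect and substrate wells lacking enzyme for full effect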
Scp-1 Tm shift: binds human Scp-1, shifting its melting temperature | 1,500 tested, 25% active | thermal shift relative to vanadate control, % at 40 µM | shares compounds with Scp-1 inhibitor | Recombinant SCP1, Sypro Orange thermal shift Tm;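 active = substances whose mean melting-temperature shift, as a percentage of the reference inhibitor's shift, reaches about 5.3%, limit read from the data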;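 note: 0% = Tm of DMSO wells and 100% = Tm with sodium orthovanadate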
DNMT1 confirm: confirmation of human DNMT1 inhibitors; shares compounds with DNMT1 block; DNMT1 molecular beacon HinP1I cleavage, fluorescence; inhibition, % at 10 µM; 2,300 tested, 8% active;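 active = average inhibition of at least 30% in the single-concentration confirmation test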
DNMT1 interf: beacon fluorescence artifact counter-screen. 2,300 tested, 1% active. AID 602387. DNMT1 molecular beacon spectral interference counterscreen, fluorescence 485/520. shares compounds with DNMT1 block. activation (fluorescence interference), % at 10 µM;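 active = activation of at least 30% at 10 µM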;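 note: DNMT1 catalytic domain with a HinP1I cleavage step and a FAM/dabcyl DNA beacon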
Active calls of the source: *; / = not tested or not shown.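 Rule for the calls, unless noted: active = inhibition of at least 30% at 20 µM; inactive = the rest.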

SMILES	Scp-1 inhibitor	SUMO1 PPI mod	STEP block	DNMT1 block	HKDC1 inh	LMPTP block	Scp1 confirm	MG interference	Scp-1 Tm shift	DNMT1 confirm	DNMT1 interf
O=C(CCN1C(=O)/C(=C/c2ccccc2)SC1=S)NC1CCS(=O)(=O)C1 (stereo not drawn)	-9	-38	6	2	2	-1	/	/	/	/	/
CS(=O)(=O)c1ccc(-c2sc3ccccc3c2C(=O)N2CCN(c3ccc(F)cc3)CC2)cc1	68*	-1	-3	60*	-4	6	63*	-10	4	10	1
O=C(N/N=C/c1ccc(-c2ccccc2C(=O)O)o1)c1cccs1	52*	25	5	63*	6	4	71*	-6	6.5*	9	0
Cc1ccc(C)c(SCC(=O)OCC(=O)c2ccco2)c1	60*	3	2	81*	-7	3	69*	-9	1	3	2
NS(=O)(=O)c1ccc(NC(=O)/C=C/c2ccco2)cc1	68*	0	5	62*	-5	4	64*	-5	5	7	0
O=C1CCCN1CCCNS(=O)(=O)c1ccc(F)c(F)c1	1	7	-4	-1	-4	-1	-14	-17	/	/	/
CCOC(=O)c1ccc(NC(=O)COc2cc3oc(=O)c(CC(C)O)c(C)c3cc2Cl)cc1 (stereo not drawn)	25	11	2	-8	-2	1	/	/	/	/	/
O=C(COC(=O)c1ccccc1Nc1cccc(C(F)(F)F)c1)NCc1ccco1	77*	6	18	91*	3	20	53*	-23	5.3*	6	4
O=C(O)c1ccc(COc2c(F)c(F)c(F)c(F)c2F)o1	57*	0	8	56*	-12	-1	48*	-18	4	-1	0
Cc1ccccc1NC(=O)CN1C(=O)S/C(=C\c2cccn2-c2cccc(C(=O)O)c2)C1=O	84*	2	23	66*	-3	5	74*	-11	17*	9	2
O=S(=O)(c1ccc(F)cc1)N1CCN(S(=O)(=O)c2ccc3c(c2)OCCO3)CC1	-7	1	0	-2	-6	0	/	/	/	/	/
CCOc1ccc(CCNC(=O)C2CC(C)=CCC2C(=O)O)cc1OCC (stereo not drawn)	87*	56*	19	53*	-3	-1	58*	-14	-19	3	3
N#CC(C#N)=C1C=C2C=C(N3CCCCC3)CCC2CC1 (stereo not drawn)	-24	/	/	/	7	/	/	/	/	/	/
COc1ccc(-c2oc3c(c2C#CCCCCO)C(OCCO)CC3)cc1 (stereo not drawn)	/	-1	/	/	/	1	/	/	/	/	/
Cc1ccc2nc(/C(C#N)=C/c3ccc(-c4cccc([N+](=O)[O-])c4)o3)[nH]c2c1	90*	-5	94*	83*	10	44	73*	-1	11*	-1	-4
CCOC(=O)Sc1nc2ncncc2[nH]1	-5	0	2	-1	-9	-3	/	/	/	/	/
O=C(Nc1ccc(NC(=O)c2cccs2)cc1)c1ccc(Br)o1	61*	22	29	54*	6	42	72*	-12	-9	-1	-5
O=C(CSc1ccsc1[N+](=O)[O-])Nc1cccc(F)c1	75*	-4	3	96*	2	25	59*	-23	9.1*	10	0
Cc1ccc(CNC(=O)c2ccc(-n3cccc3)cc2)cc1	55*	4	4	95*	8	12	64*	-7	-2	13	5
COc1ccc(NC(=O)CCS(=O)(=O)c2ccc(OC)cc2)cc1	-5	2	-1	-1	0	-1	/	/	/	/	/
COc1cc(O)c(C(C)=O)c(CC(=O)O)c1	64*	4	1	50*	-2	1	49*	-12	9.4*	10	-1
CC(=O)NCCc1ccc(C(=O)COC(=O)c2cc(C)oc2C)cc1	-18	-6	4	-2	-2	-1	/	/	/	/	/
O=C(COC(=O)/C=C/c1ccco1)NCc1ccco1	72*	-3	12	52*	0	8	82*	5	1	2	4
CCN(CC)C(=O)c1cccc(-c2csc(C(C)(NC(C)=O)c3ccccc3)n2)c1 (stereo not drawn)	/	0	1	2	/	1	/	/	/	/	/
Cc1ccc(S(=O)(=O)N(CC(=O)O)Cc2ccco2)cc1	93*	6	5	76*	1	9	61*	-20	0	7	-1
SMILES	Scp-1 inhibitor	SUMO1 PPI mod	STEP block	DNMT1 block	HKDC1 inh	LMPTP block	Scp1 confirm	MG interference	Scp-1 Tm shift	DNMT1 confirm	DNMT1 interf
CC(=O)N1CCN(c2ccc(NC(=O)c3ccc4ccccc4c3)cc2)CC1	-5	-8	0	-3	-3	1	/	/	/	/	/
O=C(N/N=C/c1ccccc1)c1ccc(-c2ccccc2)cc1	-2	6	-3	2	-4	-2	/	/	/	/	/
O=C(COC(=O)c1ccccc1)NCc1ccco1	104*	3	-2	74*	-1	14	63*	-9	-18	6	4
O=C(COC(=O)c1ccc(Br)o1)NCc1ccco1	74*	4	2	58*	-2	16	65*	-6	-6	2	2
Cc1cccc(C(=O)NNC(=O)c2cc3cc4ccccc4nc3s2)c1	8	-4	-4	9	-12	1	/	/	/	/	/
O=C(CCS(=O)(=O)c1ccc(Br)cc1)Nc1cc(F)ccc1F	73*	9	7	62*	-7	-1	58*	-14	-2	3	4
COCCCn1c2nc3ccccc3nc2c2c(=O)n(Cc3ccc(Cl)cc3)cnc21	-2	-19	4	-6	4	3	/	/	/	/	/

Assay outcomes: PubChem, Sanford-Burnham Center for Chemical Genomics
